From ChEMBL document CHEMBL2331322, “Synthesis and antimicrobial activity of some new benzo and naphthonitrile derivatives” (2013)
Converted amounts (≈) assume the structure as drawn.

Columns and labels:
Type in all cases: functional
Bacillus subtilis [1] = assay: Antimicrobial activity against Bacillus subtilis at 1 mg/mL after 24 hrs by agar disc diffusion method; conditions: read-out: DIZ
Outline: (§1)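 Sterile 5 mm filter paper disks were impregnated with test solution in DMF (1 mg/mL) and placed on agar plates seeded with the test organism, in triplicate. Bacteria were incubated at 37 °C for 24 h and fungi for […] (so in the source). The read-out was the average inhibition zone diameter around the disks, in mm.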

Bacillus subtilis [2] = assay: Antimicrobial activity against Bacillus subtilis after 24 hrs by microdilution susceptibility test
Outline: (§2)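 MIC was determined by broth microdilution, using Müller–Hinton broth for bacteria and Sabouraud liquid medium for fungi. Stocks were made in DMF and serially diluted twofold. Wells were inoculated at 10⁶ CFU/mL and plates incubated at 36 °C for 24–48 h, with controls included. Only compounds giving agar-diffusion zones >14 mm were tested.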

Escherichia coli [3] = assay: Antimicrobial activity against Escherichia coli at 1 mg/mL after 24 hrs by agar disc diffusion method; conditions: read-out: DIZ; outline: as §1
Escherichia coli [4] = assay: Antimicrobial activity against Escherichia coli after 24 hrs by microdilution susceptibility test; outline: as §2
Pseudomonas aeruginosa [5] = assay: Antimicrobial activity against Pseudomonas aeruginosa after 24 hrs by microdilution susceptibility test; outline: as §2
Bacillus thuringiensis [6] = assay: Antimicrobial activity against Bacillus thuringiensis after 24 hrs by microdilution susceptibility test; outline: as §2
Botrytis fabae [7] = assay: Antimicrobial activity against Botrytis fabae after 48 hrs by microdilution susceptibility test; outline: as §2
Botrytis fabae [8] = assay: Antimicrobial activity against Botrytis fabae at 1 mg/mL […] by agar disc diffusion method; conditions: read-out: DIZ
Fusarium oxysporum [9] = assay: Antimicrobial activity against Fusarium oxysporum after 48 hrs by microdilution susceptibility test; outline: as §2
Fusarium oxysporum [10] = assay: Antimicrobial activity against Fusarium oxysporum at 1 mg/mL after 48 hrs by agar disc diffusion method; conditions: read-out: DIZ; outline: as §1
Bacillus thuringiensis [11] = assay: Antimicrobial activity against Bacillus thuringiensis at 1 mg/mL after 24 hrs by agar disc diffusion method; conditions: read-out: DIZ; outline: as §1
Pseudomonas aeruginosa [12] = assay: Antimicrobial activity against Pseudomonas aeruginosa at 1 mg/mL after 24 hrs by agar disc diffusion method; conditions: read-out: DIZ; outline: as §1

Structure (SMILES)	zone of inhibition at 1000 µg/mL (Bacillus subtilis [1]) [mm]	MBC (Bacillus subtilis [2]) [µg/mL]	MIC (Bacillus subtilis [2]) [µg/mL]	zone of inhibition at 1000 µg/mL (Escherichia coli [3]) [mm]	MBC (Escherichia coli [4]) [µg/mL]	MIC (Escherichia coli [4]) [µg/mL]	MIC (Pseudomonas aeruginosa [5]) [µg/mL]	MIC (Bacillus thuringiensis [6]) [µg/mL]	MIC (Botrytis fabae [7]) [µg/mL]	zone of inhibition at 1000 µg/mL (Botrytis fabae [8]) [mm]	MIC (Fusarium oxysporum [9]) [µg/mL]	zone of inhibition at 1000 µg/mL (Fusarium oxysporum [10]) [mm]	zone of inhibition at 1000 µg/mL (Bacillus thuringiensis [11]) [mm]	zone of inhibition at 1000 µg/mL (Pseudomonas aeruginosa [12]) [mm]
CC1(C)S[C@@H]2[C@H](NC(=O)[C@H](N)c3ccccc3)C(=O)N2[C@H]1C(=O)O [AMPICILLIN]	40	50 (≈ 143 µM)	3.12 (≈ 8.94 µM)	38	25 (≈ 71.5 µM)	6.25 (≈ 17.9 µM)	–	–	–	–	–	–	–	–
N#Cc1ccccc1C(C#N)/N=N/c1ccc([N+](=O)[O-])cc1 (stereo not drawn)	43	50 (≈ 172 µM)	3.12 (≈ 10.7 µM)	36	100 (≈ 343 µM)	6.25 (≈ 21.5 µM)	6.25 (≈ 21.5 µM)	6.25 (≈ 21.5 µM)	6.25 (≈ 21.5 µM)	40	6.25 (≈ 21.5 µM)	41	37	35
N#Cc1ccccc1C(/N=N/c1ccc([N+](=O)[O-])cc1)C(N)=O (stereo not drawn)	33	50 (≈ 162 µM)	6.25 (≈ 20.2 µM)	15	200 (≈ 647 µM)	25 (≈ 80.8 µM)	25 (≈ 80.8 µM)	12.5 (≈ 40.4 µM)	12.5 (≈ 40.4 µM)	38	12.5 (≈ 40.4 µM)	35	35	16
CCOC(=O)c1c2[nH]c(=N)c3ccccc3c2nn1-c1ccccc1	33	200 (≈ 602 µM)	25 (≈ 75.2 µM)	20	200 (≈ 602 µM)	50 (≈ 150 µM)	50 (≈ 150 µM)	25 (≈ 75.2 µM)	25 (≈ 75.2 µM)	20	50 (≈ 150 µM)	33	35	19
N=c1[nH]c2nn(-c3ccccc3)nc2c2ccccc12	33	200 (≈ 765 µM)	50 (≈ 191 µM)	20	200 (≈ 765 µM)	50 (≈ 191 µM)	50 (≈ 191 µM)	25 (≈ 95.7 µM)	25 (≈ 95.7 µM)	16	25 (≈ 95.7 µM)	20	37	19
N#Cc1ccccc1C(/N=N/c1ccc(Cl)cc1)C(N)=O (stereo not drawn)	38	50 (≈ 167 µM)	6.25 (≈ 20.9 µM)	27	100 (≈ 335 µM)	12.5 (≈ 41.8 µM)	25 (≈ 83.7 µM)	12.5 (≈ 41.8 µM)	12.5 (≈ 41.8 µM)	16	25 (≈ 83.7 µM)	16	33	15
COc1ccc(-n2nc3[nH]c(=N)c4ccccc4c3n2)cc1	33	200 (≈ 687 µM)	50 (≈ 172 µM)	19	200 (≈ 687 µM)	50 (≈ 172 µM)	50 (≈ 172 µM)	50 (≈ 172 µM)	25 (≈ 85.8 µM)	15	25 (≈ 85.8 µM)	19	35	15
COc1cc(-c2c(C#N)c(N)c3ccccc3c2C#N)cc(OC)c1OC	26	200 (≈ 557 µM)	50 (≈ 139 µM)	35	200 (≈ 557 µM)	100 (≈ 278 µM)	100 (≈ 278 µM)	50 (≈ 139 µM)	50 (≈ 139 µM)	28	50 (≈ 139 µM)	33	35	32
Cc1ccc(/N=N/C(C#N)c2ccccc2C#N)cc1 (stereo not drawn)	35	100 (≈ 384 µM)	12.5 (≈ 48 µM)	30	200 (≈ 768 µM)	25 (≈ 96 µM)	25 (≈ 96 µM)	25 (≈ 96 µM)	25 (≈ 96 µM)	35	12.5 (≈ 48 µM)	33	33	16
CCOC(=O)c1c2[nH]c(=N)c3ccccc3c2nn1-c1ccc(OC)cc1	40	200 (≈ 552 µM)	50 (≈ 138 µM)	30	200 (≈ 552 µM)	50 (≈ 138 µM)	50 (≈ 138 µM)	25 (≈ 69 µM)	50 (≈ 138 µM)	19	25 (≈ 69 µM)	38	37	20
COc1ccc(/N=N/C(C#N)c2ccccc2C#N)cc1 (stereo not drawn)	39	100 (≈ 362 µM)	6.25 (≈ 22.6 µM)	35	50 (≈ 181 µM)	12.5 (≈ 45.2 µM)	25 (≈ 90.5 µM)	12.5 (≈ 45.2 µM)	12.5 (≈ 45.2 µM)	38	12.5 (≈ 45.2 µM)	37	36	30
O=C(N[C@H](CO)[C@H](O)c1ccc([N+](=O)[O-])cc1)C(Cl)Cl [CHLORAMPHENICOL]	44	–	3.12 (≈ 9.67 µM)	37	–	6.25 (≈ 19.3 µM)	6.25 (≈ 19.3 µM)	3.12 (≈ 9.67 µM)	–	–	–	–	44	38
Cc1ccc(/N=N/C(C(N)=O)c2ccccc2C#N)cc1 (stereo not drawn)	31	100 (≈ 359 µM)	25 (≈ 89.8 µM)	15	200 (≈ 719 µM)	50 (≈ 180 µM)	12.5 (≈ 44.9 µM)	50 (≈ 180 µM)	25 (≈ 89.8 µM)	20	25 (≈ 89.8 µM)	38	36	16
N#CC1c2ccccc2C(=N)C(C#N)(C#N)C1c1ccc(Cl)cc1 (stereo not drawn)	20	200 (≈ 605 µM)	50 (≈ 151 µM)	33	200 (≈ 605 µM)	100 (≈ 302 µM)	100 (≈ 302 µM)	50 (≈ 151 µM)	50 (≈ 151 µM)	26	50 (≈ 151 µM)	20	33	31
CCOC(=O)c1c2[nH]c(=N)c3ccccc3c2nn1-c1ccc(C)cc1	32	200 (≈ 577 µM)	25 (≈ 72.2 µM)	15	200 (≈ 577 µM)	50 (≈ 144 µM)	50 (≈ 144 µM)	50 (≈ 144 µM)	50 (≈ 144 µM)	16	50 (≈ 144 µM)	25	20	15
CC(=O)OCC1=C(C(=O)O)N2C(=O)[C@@H](NC(=O)Cc3cccs3)[C@H]2SC1 [CEPHALOTHIN]	36	–	6.25 (≈ 15.8 µM)	38	–	6.25 (≈ 15.8 µM)	6.25 (≈ 15.8 µM)	6.25 (≈ 15.8 µM)	–	–	–	–	37	37
C[C@@H]1C[C@@H]([C@H](O)CC2CC(=O)NC(=O)C2)C(=O)[C@@H](C)C1 [CYCLOHEXIMIDE]	–	–	–	–	–	–	–	–	3.12 (≈ 11.1 µM)	42	3.12 (≈ 11.1 µM)	43	–	–
